# Assay outcomes: PubChem BioAssay, Johns Hopkins Ion Channel Center
# KCNK3 block = human KCNK3 channel inhibition, primary screen; O14649; CHO-KCNK3 thallium flux, FluxOR fluorescence; hits give low values; B-score at 10 µM; hit rate 0.84% among 340,000;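 active = B-score under library mean minus 4 SD, starting fluorescence ratio at most library mean plus 5 SD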;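 also: more negative B-score means stronger inhibition of thallium flux through KCNK3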
# KCNQ1 pot = potentiators or activators of human KCNQ1 potassium channel | P51787 | CHO-K1 KCNQ1, thallium flux FluxOR fluorescence; hits give high values | B-score at 10 µM | hit rate 0.35% among 310,000;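 active = fluorescence ratio B-score, a plate-corrected score, at least three library SD, with initial intensity B-score within 5 SD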
#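 System: CHO-K1 cells stably expressing KCNQ1 / Medium: assay buffer for compound exposure, DMSO matched across wells / Reagent: thallium- and potassium-containing depolarizing buffer / Compound: one concentration, matched DMSO / Incubation: 20 min compound pretreatment at room temperature / Measured by: kinetic FluxOR fluorescence, 10 s baseline plus 110 s post-stimulus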
# KCNQ1 inh = human KCNQ1 channel inhibition. hit rate 1.3% among 310,000. B-score at 10 µM. CHO-K1 KCNQ1, FluxOR thallium flux fluorescence; hits give high values;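 active = compounds whose thallium flux B-score, printed positive for inhibition, exceeds three library SD while starting fluorescence stays within three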;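 also: channel opened by potassium depolarization with thallium stimulus after 20 min compound exposure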
# KCNK9 inh = blocks the human KCNK9 two-pore domain potassium channel. Q9NPC2. hit rate 1.2% among 310,000. B-score at 10 µM. HEK293 KCNK9, FluxOR thallium flux fluorescence; hits give low values;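 active = ratio B-score over 3 SD below the library mean, with starting fluorescence within 5 SD of its mean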;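 also: negative B-score means less thallium flux so channel inhibition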
# hERG rescue = compounds protecting human hERG from proarrhythmic drug block; Q12809; CHO-hERG, FluxOR thallium flux, dofetilide IC70 present; activation (rescue from dofetilide block), less the hit threshold, % at 10 µM; hit rate 0.51% among 310,000; AID 1511;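 active = activation above the mean of controls blocked by dofetilide plus 5 SD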;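 also: thallium influx through hERG after potassium depolarization seen as dye fluorescence rise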
# Active calls of the source: *; i = inactive; / = no result given. Most compounds without a hit are left out; they make up all but 3.1% or so of the library.
SMILES,KCNK3 block,KCNQ1 pot,KCNQ1 inh,KCNK9 inh,hERG rescue
O=[N+]([O-])c1ccc(NC(=S)NCCc2ccccc2)cc1,i,i,6*,i,-19
COc1ccc(CCNC(=O)CSc2nnc3ccc(-c4ccccn4)nn23)cc1,i,i,i,i,-12
CCOc1cc(C2Nc3ccccc3C(=O)N2c2ccccc2)c(Br)cc1OCC(=O)O (stereo unspecified),i,i,i,i,-7
CC(C)(C)NNC(=S)Nc1ccc(S(=O)(=O)N2CCOCC2)cc1,i,i,i,i,-9
O=[N+]([O-])c1ccc2c(c1)C=C1CCCCC1(N1CCCCC1)O2 (stereo unspecified),i,i,i,-7.4*,-8
Cc1ccc(S(=O)(=O)Nc2ccsc2C#N)cc1,i,i,i,i,-6
O=C(CCn1c(=O)c2sccc2n(CC(=O)OCc2ccccc2)c1=O)NCc1ccccc1,i,i,i,i,5.2*
O=C(NCc1nc2ccccc2[nH]1)c1ccc(Cl)c(S(=O)(=O)N2CCCC2)c1,i,i,i,i,-11
CCn1c(SCC(=O)Nc2nc3ccc(C)cc3s2)nc2c(c1=O)SC(C)C2 (stereo unspecified),-11*,i,i,i,-9
